Source: ChEMBL document CHEMBL4715736, “Identification of anticancer agents based on the thieno[2,3-b]pyridine and 1H-pyrazole molecular scaffolds” (2016)

Assays:
Assay type in all cases: functional
Details in all cases: read-out: Activity
HL-60(TB) = assay: Growth inhibition of human HL-60(TB) cells assessed as cell growth at 10 uM incubated for 48 hrs by sulforhodamine B assay relative to control
In short: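 Screened by the NCI Developmental Therapeutics Program on its panel of 60 human tumour cell lines. Compounds were first tested at a single 10 µM dose, and compounds active there went to dose-response curves. Growth is expressed relative to untreated control (100%). GI50 (50% of maximal proliferation inhibition) and TGI (total growth inhibition) were derived from the dose-response data.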

MOLT-4 = assay: Growth inhibition of human MOLT-4 cells assessed as cell growth at 10 uM incubated for 48 hrs by sulforhodamine B assay relative to control
In short: (§1)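 Submitted to the NCI Developmental Therapeutics Program for the NCI60 human tumour cell line panel. First screen at a single 10 µM concentration. Read-out is growth relative to untreated control cells set at 100%.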

A549 = assay: Growth inhibition of human A549/ATCC cells assessed as cell growth at 10 uM incubated for 48 hrs by sulforhodamine B assay relative to control
In short: (§2)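 NCI Developmental Therapeutics Program NCI60 panel. Compounds that were active in the 10 µM one-dose screen went on to dose–response testing. Growth at each concentration is expressed relative to untreated control (100%). GI50 (concentration giving 50% of maximal inhibition of proliferation) and TGI (concentration giving total growth inhibition) were derived from the curves.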

HOP-92 = assay: Growth inhibition of human HOP-92 cells assessed as cell growth at 10 uM incubated for 48 hrs by sulforhodamine B assay relative to control; in short: as §1
NCI-H460 = assay: Growth inhibition of human NCI-H460 cells assessed as cell growth at 10 uM incubated for 48 hrs by sulforhodamine B assay relative to control; in short: as §1
COLO 205 = assay: Growth inhibition of human COLO 205 cells assessed as cell growth at 10 uM incubated for 48 hrs by sulforhodamine B assay relative to control; in short: as §2
HCC 2998 = assay: Growth inhibition of human HCC 2998 cells assessed as cell growth at 10 uM incubated for 48 hrs by sulforhodamine B assay relative to control; in short: as §2
HCT-116 = assay: Growth inhibition of human HCT-116 cells assessed as cell growth at 10 uM incubated for 48 hrs by sulforhodamine B assay relative to control; in short: as §1
HCT-15 = assay: Growth inhibition of human HCT-15 cells assessed as cell growth at 10 uM incubated for 48 hrs by sulforhodamine B assay relative to control; in short: as §1
KM12 = assay: Growth inhibition of human KM12 cells assessed as cell growth at 10 uM incubated for 48 hrs by sulforhodamine B assay relative to control; in short: as §1
SF-295 = assay: Growth inhibition of human SF-295 cells assessed as cell growth at 10 uM incubated for 48 hrs by sulforhodamine B assay relative to control
In short: (§3)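 Run by the NCI Developmental Therapeutics Program as part of its 60-line human tumour panel. Each compound tested at a single 10 µM dose. Growth expressed as % relative to untreated control cells (100%).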

SF-539 = assay: Growth inhibition of human SF-539 cells assessed as cell growth at 10 uM incubated for 48 hrs by sulforhodamine B assay relative to control; in short: as §3
SNB-19 = assay: Growth inhibition of human SNB-19 cells assessed as cell growth at 10 uM incubated for 48 hrs by sulforhodamine B assay relative to control; in short: as §3
U-251 = assay: Growth inhibition of human U-251 cells assessed as cell growth at 10 uM incubated for 48 hrs by sulforhodamine B assay relative to control; in short: as §3
M14 = assay: Growth inhibition of human M14 cells assessed as cell growth at 10 uM incubated for 48 hrs by sulforhodamine B assay relative to control; in short: as §1
MDA-MB-435 = assay: Growth inhibition of human MDA-MB-435 cells assessed as cell growth at 10 uM incubated for 48 hrs by sulforhodamine B assay relative to control; in short: as §1
SK-MEL-5 = assay: Growth inhibition of human SK-MEL-5 cells assessed as cell growth at 10 uM incubated for 48 hrs by sulforhodamine B assay relative to control; in short: as §3
OVCAR-3 = assay: Growth inhibition of human OVCAR-3 cells assessed as cell growth at 10 uM incubated for 48 hrs by sulforhodamine B assay relative to control; in short: as §3
OVCAR-4 = assay: Growth inhibition of human OVCAR-4 cells assessed as cell growth at 10 uM incubated for 48 hrs by sulforhodamine B assay relative to control; in short: as §3
OVCAR-8 = assay: Growth inhibition of human OVCAR-8 cells assessed as cell growth at 10 uM incubated for 48 hrs by sulforhodamine B assay relative to control; in short: as §3
NCI/ADR-RES = assay: Growth inhibition of human NCI/ADR-RES cells assessed as cell growth at 10 uM incubated for 48 hrs by sulforhodamine B assay relative to control; in short: as §1
786-0 = assay: Growth inhibition of human 786-0 cells assessed as cell growth at 10 uM incubated for 48 hrs by sulforhodamine B assay relative to control; in short: as §2
A498 = assay: Growth inhibition of human A498 cells assessed as cell growth at 10 uM incubated for 48 hrs by sulforhodamine B assay relative to control; in short: as §2
ACHN = assay: Growth inhibition of human ACHN cells assessed as cell growth at 10 uM incubated for 48 hrs by sulforhodamine B assay relative to control
In short: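 NCI Developmental Therapeutics Program NCI60 human tumour cell line panel, one-dose primary screen with every compound at 10 µM. Growth is expressed as % of untreated control cells (100%).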

RXF 393 = assay: Growth inhibition of human RXF 393 cells assessed as cell growth at 10 uM incubated for 48 hrs by sulforhodamine B assay relative to control; in short: as §3
SN12C = assay: Growth inhibition of human SN12C cells assessed as cell growth at 10 uM incubated for 48 hrs by sulforhodamine B assay relative to control; in short: as §3
UO-31 = assay: Growth inhibition of human UO-31 cells assessed as cell growth at 10 uM incubated for 48 hrs by sulforhodamine B assay relative to control; in short: as §3
PC-3 = assay: Growth inhibition of human PC-3 cells assessed as cell growth at 10 uM incubated for 48 hrs by sulforhodamine B assay relative to control; in short: as §3
DU-145 = assay: Growth inhibition of human DU-145 cells assessed as cell growth at 10 uM incubated for 48 hrs by sulforhodamine B assay relative to control; in short: as §2
MCF7 = assay: Growth inhibition of human MCF7 cells assessed as cell growth at 10 uM incubated for 48 hrs by sulforhodamine B assay relative to control; in short: as §1
T47D = assay: Growth inhibition of human T47D cells assessed as cell growth at 10 uM incubated for 48 hrs by sulforhodamine B assay relative to control; in short: as §3
MDA-MB-468 = assay: Growth inhibition of human MDA-MB-468 cells assessed as cell growth at 10 uM incubated for 48 hrs by sulforhodamine B assay relative to control; in short: as §1

| Compound | growth at 10 µM (HL-60(TB)) [%] | growth at 10 µM (MOLT-4) [%] | growth at 10 µM (A549) [%] | growth at 10 µM (HOP-92) [%] | growth at 10 µM (NCI-H460) [%] | growth at 10 µM (COLO 205) [%] | growth at 10 µM (HCC 2998) [%] | growth at 10 µM (HCT-116) [%] | growth at 10 µM (HCT-15) [%] | growth at 10 µM (KM12) [%] | growth at 10 µM (SF-295) [%] | growth at 10 µM (SF-539) [%] | growth at 10 µM (SNB-19) [%] | growth at 10 µM (M14) [%] | growth at 10 µM (MDA-MB-435) [%] | growth at 10 µM (SK-MEL-5) [%] | growth at 10 µM (OVCAR-3) [%] | growth at 10 µM (OVCAR-4) [%] | growth at 10 µM (OVCAR-8) [%] | growth at 10 µM (NCI/ADR-RES) [%] | further results |
| --- | --- | --- | --- | --- | --- | --- | --- | --- | --- | --- | --- | --- | --- | --- | --- | --- | --- | --- | --- | --- | --- |
| Cc1cccc(NC(=O)c2sc3nc4c(cc3c2N)CN(Cc2ccccc2)CC4)c1 | 108 | 103 | 84.2 | 100 | 98.6 | 104 | 104 | 92.6 | 97.5 | 96.4 | 110 | 79.9 | 110 | 106 | 94.5 | 103 | 116 | 105 | 98.2 | 101 | growth at 10 µM (U-251): 85.4%; growth at 10 µM (786-0): 91.5%; growth at 10 µM (A498): 85.1%; growth at 10 µM (ACHN): 102%; growth at 10 µM (RXF 393): 103%; growth at 10 µM (SN12C): 107%; growth at 10 µM (UO-31): 98.4%; growth at 10 µM (PC-3): 98%; growth at 10 µM (DU-145): 89.3%; growth at 10 µM (MCF7): 95.9%; growth at 10 µM (T47D): 98.6%; growth at 10 µM (MDA-MB-468): 94.8% |
| CC(=O)c1cccc(NC(=O)c2sc3nc4c(cc3c2N)C(=O)CCC4)c1 | 102 | 107 | 92.8 | 92.8 | 108 | 100 | 97.7 | 108 | 93.7 | 95.2 | 90.8 | 101 | 99.5 | 100 | 66.8 | 96 | 120 | 88.1 | 101 | 107 | growth at 10 µM (786-0): 97%; growth at 10 µM (A498): 86.9%; growth at 10 µM (ACHN): 103%; growth at 10 µM (RXF 393): 104%; growth at 10 µM (SN12C): 109%; growth at 10 µM (UO-31): 99.7%; growth at 10 µM (PC-3): 96.3%; growth at 10 µM (DU-145): 108%; growth at 10 µM (MCF7): 84.4%; growth at 10 µM (T47D): 93.8%; growth at 10 µM (MDA-MB-468): 82.8% |
| CC(C)N1CCc2nc3sc(C(=O)Nc4ccccc4)c(N)c3cc2C1 | 98.4 | 106 | 89.8 | 55.6 | 99.6 | 102 | 110 | 102 | 101 | 101 | 105 | 93 | 105 | 108 | 94 | 95 | 108 | 105 | 95.9 | 100 | growth at 10 µM (U-251): 92.7%; growth at 10 µM (786-0): 108%; growth at 10 µM (A498): 67.5%; growth at 10 µM (ACHN): 100%; growth at 10 µM (RXF 393): 102%; growth at 10 µM (SN12C): 106%; growth at 10 µM (UO-31): 87.8%; growth at 10 µM (PC-3): 81.9%; growth at 10 µM (DU-145): 110%; growth at 10 µM (MCF7): 94.7%; growth at 10 µM (T47D): 91.7%; growth at 10 µM (MDA-MB-468): 95.6% |
